Data taken from ChEMBL document CHEMBL1154279, “Cytotoxic compounds from the stems of Cinnamomum tenuifolium” (J Nat Prod, 2009).

Assays:
DU-145 = test: Cytotoxicity against human DU145 cells after 72 hrs by XTT assay; assay type: functional, cell-based; conditions: DU-145, 24 h, in the assay text read “after 24 hrs” for “after 72 hrs”
LNCaP = test: Cytotoxicity against human LNCAP cells after 72 hrs by XTT assay; assay type: functional, cell-based; conditions: 24 h, in the assay text read “after 24 hrs” for “after 72 hrs”
Summary of the method: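 Prostate cancer cells in RPMI-1640 with 10% FBS, 37 °C, 5% CO2, grown to 70–80% confluence and treated at 0.1–100 µM for 24, 48 and 72 h. XTT labeling for 4 h at 37 °C, absorbance 450 nm (reference 650 nm) against control wells. IC50 derived from the mean of eight wells; taxol and cisplatin served as positive controls.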

C=C1OC(=O)/C(=C\CCCCCCCCCCCCCCCCCCCCCCCCCC)[C@@H]1O [TENUIFOLIDE A]
IC50 (DU-145): 211 µM | IC50 (LNCaP): 450 µM
